# Source: ChEMBL document CHEMBL1135582, “Synthesis and structure-activity relationships of amide and hydrazide analogues of the cannabinoid CB(1) receptor antagonist N-(piperidinyl)- 5-(4-chlorophenyl)-1-(2,4-dichlorophenyl)-4-methyl-1H-pyrazole-3-carboxamide (SR141716)” (J Med Chem, 2002)
# Biological target: T1, Cannabinoid receptor 1 (Rattus norvegicus, UniProt P20272)
# Assay: Binding affinity in a competition assay by displacement of [3H]CP-55940 from Cannabinoid receptor 1 in rat whole brain membrane preparation
# Assay type: cell membranes
# T1 sequence (P20272 whole entry): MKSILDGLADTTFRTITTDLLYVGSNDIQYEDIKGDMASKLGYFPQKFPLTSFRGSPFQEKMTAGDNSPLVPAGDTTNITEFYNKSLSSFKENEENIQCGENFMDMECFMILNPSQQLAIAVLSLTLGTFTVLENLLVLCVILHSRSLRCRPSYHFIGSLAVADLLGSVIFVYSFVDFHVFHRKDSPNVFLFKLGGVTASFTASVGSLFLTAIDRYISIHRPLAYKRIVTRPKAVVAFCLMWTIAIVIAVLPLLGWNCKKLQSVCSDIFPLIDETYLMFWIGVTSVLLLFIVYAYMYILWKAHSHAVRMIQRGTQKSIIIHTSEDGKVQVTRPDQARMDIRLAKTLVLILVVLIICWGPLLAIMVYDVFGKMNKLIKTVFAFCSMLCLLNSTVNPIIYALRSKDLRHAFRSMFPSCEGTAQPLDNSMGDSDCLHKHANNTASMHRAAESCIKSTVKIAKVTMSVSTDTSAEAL
row,Ki [µM],Structure (SMILES)
1,0.117,Cc1c(C(=O)N[C@@H](C)CO)nn(-c2ccc(Cl)cc2Cl)c1-c1ccc(Cl)cc1
2,0.117,Cc1c(C(=O)N[C@H](C)CO)nn(-c2ccc(Cl)cc2Cl)c1-c1ccc(Cl)cc1

# Biological target: T1, Cannabinoid receptor 1
# Assay: Binding affinity in a competition assay by displacement of [3H]- SR-141716 from Cannabinoid receptor 1 in rat whole brain membrane preparation
# Assay type: cell membranes
row,Ki [µM],Structure (SMILES)
1,0.123,Cc1c(C(=O)N[C@@H](C)CO)nn(-c2ccc(Cl)cc2Cl)c1-c1ccc(Cl)cc1
2,0.0998,Cc1c(C(=O)N[C@H](C)CO)nn(-c2ccc(Cl)cc2Cl)c1-c1ccc(Cl)cc1

# Biological target: Cannabinoid receptor 2 (Homo sapiens, UniProt P34972)
# Assay: Binding affinity at cannabinoid receptor 2 in a competition assay with [3H]CP-55940 as radioligand
# Cannabinoid receptor 2, sequence (P34972 whole entry): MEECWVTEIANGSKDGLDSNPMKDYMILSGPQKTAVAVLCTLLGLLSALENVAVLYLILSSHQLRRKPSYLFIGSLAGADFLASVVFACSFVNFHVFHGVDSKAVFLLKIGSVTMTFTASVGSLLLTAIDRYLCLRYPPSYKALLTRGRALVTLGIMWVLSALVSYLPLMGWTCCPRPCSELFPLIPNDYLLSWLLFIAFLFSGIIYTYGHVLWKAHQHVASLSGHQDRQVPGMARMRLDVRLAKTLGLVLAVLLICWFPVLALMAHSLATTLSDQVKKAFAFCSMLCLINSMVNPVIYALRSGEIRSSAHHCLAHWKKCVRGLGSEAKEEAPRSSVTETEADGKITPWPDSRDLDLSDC
row,Ki [µM],Structure (SMILES)
1,5.9,Cc1c(C(=O)N[C@@H](C)CO)nn(-c2ccc(Cl)cc2Cl)c1-c1ccc(Cl)cc1
2,1.77,Cc1c(C(=O)N[C@H](C)CO)nn(-c2ccc(Cl)cc2Cl)c1-c1ccc(Cl)cc1

# Biological target: T2, Cannabinoid receptor (Mus musculus) (UniProt P47746+P47936)
# Assay: Dissociation Constant in Mouse isolated vas deferens at 316 nM of compound using cannabinoid receptor agonist WIN-55 212-2
# Assay type: functional, tissue-based
# In short: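 Vasa deferentia from MF1 mice (26–44 g) were electrically stimulated in an organ bath until twitches were stable. Percent twitch inhibition was measured. KB came from a single concentration ratio via (x−1)=B/KB, with ratios from (2+2) parallel line assays. Results are means with 95% confidence limits.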
# T2 sequence (P47746 whole entry, looked up): as the sequence (P20272 whole entry) above, with E95D counted along it
# T2 sequence (P47936 whole entry, looked up): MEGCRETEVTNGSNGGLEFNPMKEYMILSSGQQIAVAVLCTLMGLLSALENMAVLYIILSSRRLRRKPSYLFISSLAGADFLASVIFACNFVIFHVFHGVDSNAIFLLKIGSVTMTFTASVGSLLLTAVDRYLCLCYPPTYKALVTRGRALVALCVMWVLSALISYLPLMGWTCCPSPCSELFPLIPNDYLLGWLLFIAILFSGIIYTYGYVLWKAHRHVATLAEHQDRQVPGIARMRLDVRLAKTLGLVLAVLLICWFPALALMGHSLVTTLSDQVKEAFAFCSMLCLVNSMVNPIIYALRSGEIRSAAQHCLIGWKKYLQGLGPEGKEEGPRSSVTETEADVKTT
row,Kb [µM],Structure (SMILES)
1,0.0212,Cc1c(C(=O)NCC(C)C)nn(-c2ccc(Cl)cc2Cl)c1-c1ccc(Cl)cc1

# Biological target: T2, Cannabinoid receptor (Mus musculus)
# Assay: Dissociation Constant in Mouse isolated vas deferens at 316 nM of compound using cannabinoid receptor agonist WIN-55 212-2 (95% confidence limits)
# Assay type: functional, tissue-based
# In short: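 Vasa deferentia from albino MF1 mice (26–44 g) in organ bath, electrically stimulated until twitch amplitude stable. Antagonist (DMSO vehicle) added 30 min before cumulative agonist additions at 5 min intervals, stimulating final 2 min of each. Inhibition relative to pre-agonist twitch; KB from single concentration ratio, (x − 1) = B/KB, via (2 + 2) parallel line assay; 95% confidence limits; n = 5 or 6.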
row,Kb [µM],Structure (SMILES)
1,0.0125,Cc1c(C(=O)NN2CCOCC2)nn(-c2ccc(Cl)cc2Cl)c1-c1ccc(Cl)cc1

# Species on record: Rattus norvegicus
# Assay: The effective concentration using [35S]GTP-gamma-S binding assay in rat membranes
# Assay type: functional
row,Structure (SMILES),EC50 [µM]
1,CNNC(=O)c1nn(-c2ccc(Cl)cc2Cl)c(-c2ccc(Cl)cc2)c1C,12000
2,Cc1c(C(=O)NC2CCCCC2)nn(-c2ccc(Cl)cc2Cl)c1-c1ccc(Cl)cc1,26
3,Cc1c(C(=O)NN2CCOCC2)nn(-c2ccc(Cl)cc2Cl)c1-c1ccc(Cl)cc1,38.9
4,CCCCCNC(=O)c1nn(-c2ccc(Cl)cc2Cl)c(-c2ccc(Cl)cc2)c1C,5.27
5,Cc1c(C(=O)NC(C)C)nn(-c2ccc(Cl)cc2Cl)c1-c1ccc(Cl)cc1,16
6,Cc1c(C(=O)NCC(C)C)nn(-c2ccc(Cl)cc2Cl)c1-c1ccc(Cl)cc1,7.54
7,CCCCCCNC(=O)c1nn(-c2ccc(Cl)cc2Cl)c(-c2ccc(Cl)cc2)c1C,29.4
8,Cc1c(C(=O)NN)nn(-c2ccc(Cl)cc2Cl)c1-c1ccc(Cl)cc1,419
9,Cc1c(C(=O)N[C@@H](C)CO)nn(-c2ccc(Cl)cc2Cl)c1-c1ccc(Cl)cc1,294
10,Cc1c(C(=O)N[C@H](C)CO)nn(-c2ccc(Cl)cc2Cl)c1-c1ccc(Cl)cc1,292
11,CCNNC(=O)c1nn(-c2ccc(Cl)cc2Cl)c(-c2ccc(Cl)cc2)c1C,495

# Results, then the molecule that gave them:
row,EC50 [µM],Structure (SMILES)
1,30.3,CCNC(=O)c1nn(-c2ccc(Cl)cc2Cl)c(-c2ccc(Cl)cc2)c1C
2,304,Cc1c(C(=O)NCCCCO)nn(-c2ccc(Cl)cc2Cl)c1-c1ccc(Cl)cc1
3,11.1,CCCNC(=O)c1nn(-c2ccc(Cl)cc2Cl)c(-c2ccc(Cl)cc2)c1C
4,8.54,CCCCNC(=O)c1nn(-c2ccc(Cl)cc2Cl)c(-c2ccc(Cl)cc2)c1C
5,241,Cc1c(C(=O)NCCCO)nn(-c2ccc(Cl)cc2Cl)c1-c1ccc(Cl)cc1
6,1670,Cc1c(C(=O)NCCO)nn(-c2ccc(Cl)cc2Cl)c1-c1ccc(Cl)cc1

# Species on record: Rattus norvegicus
# Assay: Maximum concentration based on [35S]GTP-gamma-S binding assay in rat membranes
# Assay type: functional
row,Structure (SMILES),Emax
1,Cc1c(C(=O)NC2CCCCC2)nn(-c2ccc(Cl)cc2Cl)c1-c1ccc(Cl)cc1,-22.1
2,Cc1c(C(=O)NN2CCOCC2)nn(-c2ccc(Cl)cc2Cl)c1-c1ccc(Cl)cc1,-76.3
3,CCCCCNC(=O)c1nn(-c2ccc(Cl)cc2Cl)c(-c2ccc(Cl)cc2)c1C,-7.4
4,Cc1c(C(=O)NC(C)C)nn(-c2ccc(Cl)cc2Cl)c1-c1ccc(Cl)cc1,-46.4
5,Cc1c(C(=O)NCC(C)C)nn(-c2ccc(Cl)cc2Cl)c1-c1ccc(Cl)cc1,-11
6,CCCCCCNC(=O)c1nn(-c2ccc(Cl)cc2Cl)c(-c2ccc(Cl)cc2)c1C,-13
7,Cc1c(C(=O)NN)nn(-c2ccc(Cl)cc2Cl)c1-c1ccc(Cl)cc1,-71.7
8,Cc1c(C(=O)N[C@@H](C)CO)nn(-c2ccc(Cl)cc2Cl)c1-c1ccc(Cl)cc1,-83.8
9,Cc1c(C(=O)N[C@H](C)CO)nn(-c2ccc(Cl)cc2Cl)c1-c1ccc(Cl)cc1,-83

# Now from value to molecule:
row,Emax,Structure (SMILES)
1,-46.9,CCNC(=O)c1nn(-c2ccc(Cl)cc2Cl)c(-c2ccc(Cl)cc2)c1C
2,-79.5,Cc1c(C(=O)NCCCCO)nn(-c2ccc(Cl)cc2Cl)c1-c1ccc(Cl)cc1
3,-35.7,CCCNC(=O)c1nn(-c2ccc(Cl)cc2Cl)c(-c2ccc(Cl)cc2)c1C
4,-38.5,CCCCNC(=O)c1nn(-c2ccc(Cl)cc2Cl)c(-c2ccc(Cl)cc2)c1C
5,-83.3,Cc1c(C(=O)NCCCO)nn(-c2ccc(Cl)cc2Cl)c1-c1ccc(Cl)cc1
6,-76.5,Cc1c(C(=O)NCCO)nn(-c2ccc(Cl)cc2Cl)c1-c1ccc(Cl)cc1

# Test system: not listed separately
# Assay: Selectivity measured as CB2/CB1
row,Structure (SMILES),Selectivity
1,Cc1c(C(=O)NC2CCCCC2)nn(-c2ccc(Cl)cc2Cl)c1-c1ccc(Cl)cc1,93
2,Cc1c(C(=O)NN2CCOCC2)nn(-c2ccc(Cl)cc2Cl)c1-c1ccc(Cl)cc1,105
3,Cc1c(C(=O)NC(C)C)nn(-c2ccc(Cl)cc2Cl)c1-c1ccc(Cl)cc1,59
4,Cc1c(C(=O)NCC(C)C)nn(-c2ccc(Cl)cc2Cl)c1-c1ccc(Cl)cc1,61
5,CCCCCCNC(=O)c1nn(-c2ccc(Cl)cc2Cl)c(-c2ccc(Cl)cc2)c1C,378
6,Cc1c(C(=O)NN)nn(-c2ccc(Cl)cc2Cl)c1-c1ccc(Cl)cc1,32
7,Cc1c(C(=O)NO)nn(-c2ccc(Cl)cc2Cl)c1-c1ccc(Cl)cc1,5
8,Cc1c(C(=O)N[C@@H](C)CO)nn(-c2ccc(Cl)cc2Cl)c1-c1ccc(Cl)cc1,50
9,Cc1c(C(=O)N[C@H](C)CO)nn(-c2ccc(Cl)cc2Cl)c1-c1ccc(Cl)cc1,15

# The remaining lines, values ahead:
row,Selectivity,Structure (SMILES)
1,67,CCNC(=O)c1nn(-c2ccc(Cl)cc2Cl)c(-c2ccc(Cl)cc2)c1C
2,99,CCCNC(=O)c1nn(-c2ccc(Cl)cc2Cl)c(-c2ccc(Cl)cc2)c1C
3,119,CCCCNC(=O)c1nn(-c2ccc(Cl)cc2Cl)c(-c2ccc(Cl)cc2)c1C
4,8,Cc1c(C(=O)NCCCO)nn(-c2ccc(Cl)cc2Cl)c1-c1ccc(Cl)cc1
5,11,Cc1c(C(=O)NCCO)nn(-c2ccc(Cl)cc2Cl)c1-c1ccc(Cl)cc1

# Biological target: T2, Cannabinoid receptor (Mus musculus)
# Assay: Dissociation Constant in Mouse isolated vas deferens at 31.6 nM of compound using cannabinoid receptor agonist WIN-55 212-2
row,Kb [µM],Structure (SMILES)
1,0.0154,CCCCCCNC(=O)c1nn(-c2ccc(Cl)cc2Cl)c(-c2ccc(Cl)cc2)c1C
